In ChEMBL document CHEMBL1133704, “Synthesis, biodistribution, and primate imaging of fluorine-18 labeled 2beta-carbo-1'-fluoro-2-propoxy-3beta-(4-chlorophenyl)tr opanes. Ligands for the imaging of dopamine transporters by positron emission tomography” (J Med Chem, 2000):

Legend:
kidney = assay: Ratio of inhibition of 5-HT to inhibition of dopamine (5-HT/DA) in murine kidney cells transfected with human serotonin transporter.; type: cell-based
[1] = Ratio of inhibition of 5-HT to inhibition of dopamine (5-HT/DA); ND means no data.
[2] = molecular target: Sodium-dependent dopamine transporter (Homo sapiens, UniProt Q01959); assay: Inhibition constant against [N-methyl-3H]WIN-35428 in murine kidney cells transfected with human dopamine transporter.; type: cell-based
Summary of the method: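 Membranes from a kidney cell line stably expressing human DAT. Buffer: 0.03 M phosphate, pH 7.4, with 0.32 M sucrose. Radioligand: [³H]WIN 35,428 at 2.0 nM final. Incubated 2 h at 4 °C with competitor at nine concentrations (10^-13 to 10^-6 M, triplicate). GF/B filtration, then scintillation counting. Ki taken from competition curves.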

[3] = molecular target: Sodium-dependent serotonin transporter (Rattus norvegicus, UniProt P31652); assay: Inhibition constant in rat serotonin transporter.
Summary of the method: (§1)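 Run by an outside screening program on membranes from rat striatum or cortex. Radioligand (2-12 nM) was incubated with 7-11 competitor concentrations. Radioligands: [N-methyl-³H]WIN 35,428 for DAT, [³H]citalopram for 5-HT transporter, [³H]desmethylimipramine for NE transporter. Ki values reported.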

[4] = molecular target: Sodium-dependent dopamine transporter (Rattus norvegicus, UniProt P23977); assay: Inhibition constant in rat dopamine transporter.; summary of the method: as §1
[5] = molecular target: Sodium-dependent serotonin transporter (Homo sapiens, UniProt P31645); assay: Inhibition constant against [3H]citalopram in murine kidney cells transfected with human serotonin transporter.; type: cell-based
Summary of the method: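 Membranes from a kidney cell line stably expressing human SERT. Buffer: 50 mM Tris, 120 mM NaCl, 5 mM KCl, pH 7.9. Radioligand: [³H]citalopram at 0.5 nM final. Incubated 1 h at 22 °C with competitor at nine concentrations (10^-13 to 10^-6 M, triplicate). Filtration, then scintillation counting. Ki taken from competition curves.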

[6] = molecular target: Norepinephrine transporter (Rattus norvegicus, UniProt Q9WTR4); assay: Inhibition constant in rat Norepinephrine transporter; summary of the method: as §1
Rattus norvegicus [7] = assay: Distribution of Radioactivity (percent injected dose per gram of tissue) in rest rat of brain after 30 min of iv administration; value ranges from 0.85-1.21; type: ADME, organism-based; details: in vivo, 0.5 h
Summary of the method: (§2)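 Male Sprague-Dawley rats (225-300 g) under ketamine received a tail-vein dose of 50 µCi of [18F]-labeled tropane in 0.2 mL 13% EtOH/0.9% NaCl. At 5, 30, 60 or 120 min, cortex, striatum and cerebellum were dissected into tared tubes, weighed and γ-counted. "Rest of brain" was also counted. %dose/g was calculated against the diluted injected dose. Values are mean and range for three or four rats.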

Rattus norvegicus [8] = assay: Distribution of Radioactivity (percent injected dose per gram of tissue) in Rat brain cerebellum after 120 min of iv administration; value ranges from 0.19-0.25; type: ADME, organism-based; details: in vivo, 2 h; summary of the method: as §2
Rattus norvegicus [9] = assay: Distribution of Radioactivity (percent injected dose per gram of tissue) in Rat brain cortex after 120 min of iv administration; value ranges from 0.22-0.33; type: ADME, organism-based; details: in vivo, 2 h; summary of the method: as §2
Rattus norvegicus [10] = assay: Distribution of Radioactivity (percent injected dose per gram of tissue) in rest rat of brain after 120 min of iv administration; value ranges from 0.22-0.33; type: ADME, organism-based; details: in vivo, 2 h; summary of the method: as §2
[11] = Ratio of Distribution of Radioactivity (percent injected dose per gram of tissue) in striatum to cortex of brain after 120 min of iv administration; value ranges from 2.61-3.24; type: ADME, organism-based; details: in vivo, 2 h
Rattus norvegicus [12] = assay: Distribution of Radioactivity (percent injected dose per gram of tissue) in Rat brain cerebellum after 5 min of iv administration; value ranges from 1.26-1.62; type: ADME, organism-based; details: in vivo; summary of the method: as §2
[13] = Ratio of Distribution of Radioactivity (percent injected dose per gram of tissue) in striatum to cerebellum of brain after 60 min of iv administration; value ranges from 4.43-6.93; type: ADME, organism-based; details: in vivo, 1 h
Rattus norvegicus [14] = assay: Distribution of Radioactivity (percent injected dose per gram of tissue) in Rat brain cortex after 60 min of iv administration; value ranges from 0.51-1.09; type: ADME, organism-based; details: in vivo, 1 h; summary of the method: as §2
Rattus norvegicus [15] = assay: Distribution of Radioactivity (percent injected dose per gram of tissue) in Rat brain cortex after 30 min of iv administration; value ranges from 2.47-3.09; type: ADME, organism-based; details: in vivo, 0.5 h; summary of the method: as §2
[16] = Ratio of Distribution of Radioactivity (percent injected dose per gram of tissue) in striatum to cerebellum of brain after 5 min of iv administration; value ranges from 2.49-3.81; type: ADME, organism-based; details: in vivo
Rattus norvegicus [17] = assay: Distribution of Radioactivity (percent injected dose per gram of tissue) in Rat striatum after 120 min of iv administration; value ranges from 1.07-1.22; type: ADME, organism-based; details: in vivo, 2 h; summary of the method: as §2
Rattus norvegicus [18] = assay: Distribution of Radioactivity (percent injected dose per gram of tissue) in Rat striatum 5 min of iv administration; value ranges from 3.44-4.80.; type: ADME, organism-based; details: in vivo; summary of the method: as §2
[19] = Ratio of Distribution of Radioactivity (percent injected dose per gram of tissue) in striatum to cortex of brain after 5 min of iv administration; value ranges from 1.32-1.94; type: ADME, organism-based; details: in vivo
[20] = Ratio of Distribution of Radioactivity (percent injected dose per gram of tissue) in striatum to cerebellum of brain after 120 min of iv administration; value ranges from 4.64-6.14; type: ADME, organism-based; details: in vivo, 2 h
Rattus norvegicus [21] = assay: Distribution of Radioactivity (percent injected dose per gram of tissue) in Rat brain cerebellum after 30 min of iv administration; value ranges from 0.75-1.23; type: ADME, organism-based; details: in vivo, 0.5 h; summary of the method: as §2
[22] = Ratio of Distribution of Radioactivity (percent injected dose per gram of tissue) in striatum to cortex of brain after 60 min of iv administration; value ranges from 2.59-4.06; type: ADME, organism-based; details: in vivo, 1 h
[23] = Ratio of Distribution of Radioactivity (percent injected dose per gram of tissue) in striatum to cortex of brain after 30 min of iv administration; value ranges from 1.67-2.85; type: ADME, organism-based; details: in vivo, 0.5 h
Rattus norvegicus [24] = assay: Distribution of Radioactivity (percent injected dose per gram of tissue) in Rat brain cortex after 5 min of iv administration; value ranges from 2.47-3.09; type: ADME, organism-based; details: in vivo; summary of the method: as §2
Rattus norvegicus [25] = assay: Distribution of Radioactivity (percent injected dose per gram of tissue) in Rat brain cerebellum after 60 min of iv administration; value ranges from 0.32-0.48; type: ADME, organism-based; details: in vivo, 1 h; summary of the method: as §2
Rattus norvegicus [26] = assay: Distribution of Radioactivity (percent injected dose per gram of tissue) in rest rat of brain after 5 min of iv administration; value ranges from 1.19-1.53; type: ADME, organism-based; details: in vivo; summary of the method: as §2
Rattus norvegicus [27] = assay: Distribution of Radioactivity (percent injected dose per gram of tissue) in rest rat of brain after 60 min of iv administration; value ranges from 0.36-0.52; type: ADME, organism-based; details: in vivo, 1 h; summary of the method: as §2
Rattus norvegicus [28] = assay: Distribution of Radioactivity (percent injected dose per gram of tissue)in Rat striatum after 30 min of iv administration; value ranges from 3.57-6.08; type: ADME, organism-based; details: in vivo, 0.5 h; summary of the method: as §2
Rattus norvegicus [29] = assay: Distribution of Radioactivity (percent injected dose per gram of tissue) in Rat striatum after 60 min of iv administration; value ranges from 2.07-2.83; type: ADME, organism-based; details: in vivo, 1 h; summary of the method: as §2
[30] = Ratio of Distribution of Radioactivity (percent injected dose per gram of tissue) in striatum to cerebellum of brain after 30 min of iv administration; value ranges from 3.83-4.94; type: ADME, organism-based; details: in vivo, 0.5 h

Chain of Sodium-dependent serotonin transporter (Homo sapiens, UniProt P31645) (P31645 whole entry): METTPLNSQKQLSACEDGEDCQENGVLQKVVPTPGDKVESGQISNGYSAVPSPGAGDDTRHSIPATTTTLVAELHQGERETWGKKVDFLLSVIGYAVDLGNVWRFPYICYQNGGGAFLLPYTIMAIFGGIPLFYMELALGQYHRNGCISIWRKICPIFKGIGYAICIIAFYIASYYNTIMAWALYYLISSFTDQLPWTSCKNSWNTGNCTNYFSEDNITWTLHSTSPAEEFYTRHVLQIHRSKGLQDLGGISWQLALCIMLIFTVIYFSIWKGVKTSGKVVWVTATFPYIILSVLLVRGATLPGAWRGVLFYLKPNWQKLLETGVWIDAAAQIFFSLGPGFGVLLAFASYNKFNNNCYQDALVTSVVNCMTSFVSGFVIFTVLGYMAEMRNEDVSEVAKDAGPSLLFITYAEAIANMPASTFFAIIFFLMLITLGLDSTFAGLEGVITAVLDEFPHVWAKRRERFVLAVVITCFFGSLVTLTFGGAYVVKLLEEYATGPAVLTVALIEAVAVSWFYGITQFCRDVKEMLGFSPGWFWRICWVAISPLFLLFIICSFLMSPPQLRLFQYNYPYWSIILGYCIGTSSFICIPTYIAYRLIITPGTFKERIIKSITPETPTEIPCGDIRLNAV
Chain of Sodium-dependent serotonin transporter (Rattus norvegicus, UniProt P31652) (P31652 whole entry): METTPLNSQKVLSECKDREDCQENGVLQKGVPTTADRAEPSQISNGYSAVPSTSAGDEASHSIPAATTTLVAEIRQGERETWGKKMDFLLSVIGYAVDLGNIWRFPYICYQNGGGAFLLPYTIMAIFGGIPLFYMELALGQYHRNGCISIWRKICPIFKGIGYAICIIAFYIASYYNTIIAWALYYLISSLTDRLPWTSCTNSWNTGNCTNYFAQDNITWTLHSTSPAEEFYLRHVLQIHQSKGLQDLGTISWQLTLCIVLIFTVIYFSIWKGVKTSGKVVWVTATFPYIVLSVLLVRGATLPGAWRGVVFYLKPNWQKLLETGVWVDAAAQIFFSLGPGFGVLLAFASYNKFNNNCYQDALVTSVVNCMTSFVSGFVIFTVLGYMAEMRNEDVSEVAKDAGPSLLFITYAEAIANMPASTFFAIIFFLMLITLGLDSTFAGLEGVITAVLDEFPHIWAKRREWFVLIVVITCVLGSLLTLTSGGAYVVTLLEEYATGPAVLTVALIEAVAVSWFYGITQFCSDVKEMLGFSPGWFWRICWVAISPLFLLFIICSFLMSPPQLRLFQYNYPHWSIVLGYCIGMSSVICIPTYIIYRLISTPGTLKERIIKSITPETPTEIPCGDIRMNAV
Chain of Sodium-dependent dopamine transporter (Rattus norvegicus, UniProt P23977) (P23977 whole entry): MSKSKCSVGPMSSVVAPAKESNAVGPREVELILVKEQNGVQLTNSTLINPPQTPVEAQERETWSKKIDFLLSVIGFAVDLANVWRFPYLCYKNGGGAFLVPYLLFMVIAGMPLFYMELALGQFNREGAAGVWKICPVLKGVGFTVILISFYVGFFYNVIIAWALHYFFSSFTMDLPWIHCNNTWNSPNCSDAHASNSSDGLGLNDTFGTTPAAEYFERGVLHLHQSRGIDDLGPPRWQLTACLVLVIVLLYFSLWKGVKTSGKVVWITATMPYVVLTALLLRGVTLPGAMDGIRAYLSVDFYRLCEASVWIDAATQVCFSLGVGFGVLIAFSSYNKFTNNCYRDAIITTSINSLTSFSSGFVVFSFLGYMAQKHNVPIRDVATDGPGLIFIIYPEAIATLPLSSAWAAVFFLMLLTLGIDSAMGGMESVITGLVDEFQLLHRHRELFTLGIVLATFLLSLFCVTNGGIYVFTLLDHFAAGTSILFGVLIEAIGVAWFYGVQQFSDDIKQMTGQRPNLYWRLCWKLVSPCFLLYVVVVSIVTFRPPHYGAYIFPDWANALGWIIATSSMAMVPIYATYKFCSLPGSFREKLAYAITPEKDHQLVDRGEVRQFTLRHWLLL
Chain of Norepinephrine transporter (Q9WTR4 whole entry): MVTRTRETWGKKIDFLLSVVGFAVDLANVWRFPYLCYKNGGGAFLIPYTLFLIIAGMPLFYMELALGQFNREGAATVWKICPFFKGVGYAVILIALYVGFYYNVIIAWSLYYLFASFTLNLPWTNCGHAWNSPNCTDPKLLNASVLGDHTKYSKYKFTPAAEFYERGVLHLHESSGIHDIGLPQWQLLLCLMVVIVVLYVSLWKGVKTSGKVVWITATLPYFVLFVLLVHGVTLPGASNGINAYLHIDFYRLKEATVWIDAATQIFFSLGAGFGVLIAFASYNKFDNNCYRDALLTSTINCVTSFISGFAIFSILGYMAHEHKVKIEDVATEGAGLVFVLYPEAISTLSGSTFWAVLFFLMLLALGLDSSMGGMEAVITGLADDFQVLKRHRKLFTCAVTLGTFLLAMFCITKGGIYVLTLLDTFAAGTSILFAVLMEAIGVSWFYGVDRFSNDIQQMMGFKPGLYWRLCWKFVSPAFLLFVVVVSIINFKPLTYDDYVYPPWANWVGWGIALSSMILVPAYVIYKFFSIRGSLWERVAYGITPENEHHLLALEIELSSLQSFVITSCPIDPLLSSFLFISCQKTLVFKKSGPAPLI
Chain of Sodium-dependent dopamine transporter (Homo sapiens, UniProt Q01959) (Q01959 whole entry): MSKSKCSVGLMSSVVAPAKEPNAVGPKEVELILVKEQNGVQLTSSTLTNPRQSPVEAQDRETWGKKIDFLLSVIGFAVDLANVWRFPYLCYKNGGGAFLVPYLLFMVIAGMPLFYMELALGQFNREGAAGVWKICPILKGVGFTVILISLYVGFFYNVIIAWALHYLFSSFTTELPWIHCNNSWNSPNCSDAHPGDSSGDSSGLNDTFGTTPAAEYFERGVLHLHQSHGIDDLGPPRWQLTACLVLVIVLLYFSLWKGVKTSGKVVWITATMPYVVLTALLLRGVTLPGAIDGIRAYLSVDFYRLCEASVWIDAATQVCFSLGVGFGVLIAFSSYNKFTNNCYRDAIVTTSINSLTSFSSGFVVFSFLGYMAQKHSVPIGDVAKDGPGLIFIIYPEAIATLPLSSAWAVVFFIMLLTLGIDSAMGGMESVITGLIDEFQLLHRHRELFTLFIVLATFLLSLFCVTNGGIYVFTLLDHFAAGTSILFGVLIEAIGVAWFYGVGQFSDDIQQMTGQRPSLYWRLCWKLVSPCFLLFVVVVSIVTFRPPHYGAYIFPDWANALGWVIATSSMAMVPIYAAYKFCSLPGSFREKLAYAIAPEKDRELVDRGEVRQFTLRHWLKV

With `C[C@@H](CF)OC(=O)C1C(c2ccc(Cl)cc2)CC2CCC1N2C` (stereo partly drawn) as the compound, how does the Ratio (kidney) read?
Its Ratio is 127.

And the Ratio [1]?
The Ratio was 23.

What about the Ki [2] of the same compound?
The Ki was 0.67 nM.

And the Ki [3]?
The Ki was 137 nM.

What about the Ki [4] of the same compound?
Its Ki is 6.06 nM.

And the Ki [5]?
Its Ki is 85 nM.

What about the Ki [6] of the same compound?
The Ki was 690 nM.

Which Biodistribution (Rattus norvegicus [7]) does the source give for `C[C@H](CF)OC(=O)C1C(c2ccc(Cl)cc2)CC2CCC1N2C` (stereo partly drawn) here?
Its Biodistribution is 1.03%.

What about the Biodistribution (Rattus norvegicus [8]) of the same compound?
The Biodistribution was 0.22%.

What about the Biodistribution (Rattus norvegicus [9]) of the same compound?
The Biodistribution was 0.4%.

What about the Biodistribution (Rattus norvegicus [10]) of the same compound?
Its Biodistribution is 0.27%.

And the “S/CX Ratio” value [11]?
Its value is 3.

What about the Ratio (kidney) of the same compound?
Its Ratio is 20.

And the Biodistribution (Rattus norvegicus [12])?
Its Biodistribution is 1.42%.

What about the “S/Cereb Ratio” value [13] of the same compound?
The value was 6.

And the Biodistribution (Rattus norvegicus [14])?
Its Biodistribution is 0.77%.

What about the Biodistribution (Rattus norvegicus [15]) of the same compound?
The Biodistribution was 2.04%.

And the Ratio [1]?
Its Ratio is 9.

And the “S/Cereb Ratio” value [16]?
Its value is 2.79.

And the Biodistribution (Rattus norvegicus [17])?
Its Biodistribution is 1.2%.

And the Ki [2]?
The Ki was 3.2 nM.

And the Biodistribution (Rattus norvegicus [18])?
Its Biodistribution is 3.97%.

What about the “S/CX Ratio” value [19] of the same compound?
Its value is 1.44.

And the “S/Cereb Ratio” value [20]?
Its value is 5.45.

And the Biodistribution (Rattus norvegicus [21])?
The Biodistribution was 0.99%.

What about the “S/CX Ratio” value [22] of the same compound?
Its value is 2.96.

And the Ki [3]?
Its Ki is 133 nM.

What about the “S/CX Ratio” value [23] of the same compound?
The value was 2.21.

And the Biodistribution (Rattus norvegicus [24])?
Its Biodistribution is 2.76%.

And the Ki [4]?
The Ki was 14.7 nM.

And the Biodistribution (Rattus norvegicus [25])?
Its Biodistribution is 0.38%.

What about the Biodistribution (Rattus norvegicus [26]) of the same compound?
The Biodistribution was 1.36%.

What about the Ki [5] of the same compound?
Its Ki is 64 nM.

And the Biodistribution (Rattus norvegicus [27])?
Its Biodistribution is 0.45%.

What about the Biodistribution (Rattus norvegicus [28]) of the same compound?
Its Biodistribution is 4.5%.

And the Biodistribution (Rattus norvegicus [29])?
Its Biodistribution is 2.28%.

What about the Ki [6] of the same compound?
Its Ki is 498 nM.

And the “S/Cereb Ratio” value [30]?
Its value is 4.55.
